The text below walks through data of article PMC3319382 (Bioorganic & medicinal chemistry, 2011).

Assay [1] concerns the target Ras Converting Enzyme 1 (Rce1p), HA-epitope tagged, yeast (S. cerevisiae) (UniProt Q03530). Put plainly: cross-linking.
Assay [2] addresses T1, yeast Rce1p (Saccharomyces cerevisiae, UniProt Q03530).
T1 sequence (Q03530 1-315): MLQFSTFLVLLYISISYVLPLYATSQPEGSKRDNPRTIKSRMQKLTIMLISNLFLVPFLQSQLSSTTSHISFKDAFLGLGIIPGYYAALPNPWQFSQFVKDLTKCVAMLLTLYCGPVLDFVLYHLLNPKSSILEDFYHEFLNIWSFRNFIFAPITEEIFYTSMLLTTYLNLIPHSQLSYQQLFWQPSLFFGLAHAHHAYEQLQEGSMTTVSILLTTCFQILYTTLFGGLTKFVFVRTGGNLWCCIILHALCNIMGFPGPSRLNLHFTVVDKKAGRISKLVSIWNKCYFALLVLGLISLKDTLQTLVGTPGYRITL
The following applies: ref [12], [13]; cited from earlier work.

The target in assay [3] is T1, yeast Rce1p. Put plainly: fluorescence-based CAAX proteolysis kinetic assay. The class given is biochemical. The method, boiled down:
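Enzyme source was carbonate-washed membranes from S. cerevisiae overexpressing yeast Rce1p as sole CAAX protease, diluted in 100 mM Hepes pH 7.5, 5 mM MgCl2 and preincubated 10 min at 30 °C. The final mix held 0.25 mg/mL membrane protein and a 10-point substrate series (0–45 or 0–50 μM) in triplicate wells. Read at 340/420 nm every 30–60 s for 1 h at 30 °C. Product was quantified against trypsin-cleaved standard curves.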

“Also recorded” adds a separate entry of the source.

Take “Peptide 9, Biotin-K(Dde)KSKTKC(C10BP)K(Dnp)IM”: in assay [1], the fold labeling efficiency against probe 8 (fold less than 8) came to 4.
Take `[Zn]` [zinc]: on yeast Rce1p [2], the “inhibition of yeast Rce1p” value is “inhibited”.
With `c1cnc2c(c1)ccc1cccnc12` [1,10-phenanthroline], the “inhibition of yeast Rce1p” value on yeast Rce1p [2] is recorded as “inhibited”.
As for “Peptide 2, Abz-KSKTKC(farnesyl)K(Dnp)IM, internally quenched fluorogenic farnesylated substrate based on the K-Ras4b C-terminal sequence”, in assay [1], the percent labeling of Rce1p by 14 (15 μM) left with 50 μM 2 amounted to 84% and the percent labeling of Rce1p by 14 (15 μM) left with 100 μM 2 worked out at 7%.
Abz-KSKTKC(C10BP)K(Dnp)IM [Peptide 6]: the “h (Hill coefficient)” value on yeast Rce1p [3] (Rce1p-enriched membranes 0.25 mg/mL, pH 7.5, 30 °C, Hill Equation fit, n=5) amounted to 1.8. The Vmax/KM at yeast Rce1p [3] (Rce1p-enriched membranes 0.25 mg/mL, pH 7.5, 30 °C, n=5) is on record as 8.9×10^−5 L/min/mg protein. On yeast Rce1p [3] (compared with 2), the “efficiency (Vmax/KM) of Rce1p processing, fold lower than 2” value was 10 -fold and the “maximal processing rate (Vmax), fold less than 2” value is given as “approximately 7 -fold”. In addition, on yeast Rce1p [3] (compared with 4), the “efficiency (Vmax/KM) of Rce1p processing compared with 4” value is listed as “approximately double that of 4; also recorded: increased approximately two-fold” and the “maximal processing rate (Vmax), fold greater than 4” value is given as 9 -fold. For the same compound, at yeast Rce1p [3] (fluorescence-based kinetic evaluation), the “Rce1p substrate” value is given as “could serve as a substrate for Rce1p”. Also, the “binding affinity, fold less than that of 4” value on yeast Rce1p [3] (from KM, compared with 4) was 4 -fold.
